Source: PubChem BioAssay
STAT3 blocker: reduces IL-6 driven STAT3 reporter signal; U3A cells, IL-6 STAT3-luciferase reporter, luminescence; host cell line lacks STAT1; actives 0.89% (n = 190,000); inhibition, % at 5.5 µM; AID 862;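 active = inhibition above the mean inhibition across all screened compounds plus 3 SD, cut at about 44% in these data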;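 note: 0% = DMSO only wells and 100% = 100 µM nifuroxazide control wells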
STAT3 activator: activators of IL-6 induced STAT3 signaling; U3A cells, IL-6 STAT3-luciferase reporter, luminescence; 100% = signal with IL-6 EC80 alone; activation (% of control), % at 5.6 µM; actives 0.91% (n = 190,000);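 active = activation above the screen-wide mean of compound activation plus 3 SD, cut at about 130% in these data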;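 note: 0% = background luminescence of wells with medium and substrate only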
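Material: human STAT1-deficient U3A cells with stable STAT3-luciferase reporter / Probe or stimulus: IL-6 stimulus at 33 ng/mL final / Schedule: 1 h compound pre-exposure, 6 h IL-6 stimulation, 37 °C / Technique: luminescence / Read-out basis: percent of IL-6-only median luminescence / Control set: IL-6-only high control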
STAT1 act: increases IFN-gamma driven STAT1 reporter signal; NIH 3T3 STAT1-luciferase reporter, luminescence; 100% = IFN-gamma alone, no compound; activation (% of control), % at 5.5 µM; actives 2.6% (n = 200,000);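 active = activation above the screen-wide mean activation plus 3 SD, cut at about 130% in these data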;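 note: raw ratio to IFN-gamma control signal so 100% means no change and 0% no light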
APP 5'UTR act: activates APP 5'UTR luciferase reporter. activation, % at 2 µM. AID 1276. actives 1% (n = 190,000). SH-SY5Y APP 5'UTR luciferase reporter, luminescence; zero percent = DMSO vehicle wells;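 active = activation above a set limit, based on mean plus 3 SD of controls, cut at about 140% in these data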
STAT1 inh: STAT1 signaling inhibition; NIH 3T3 STAT1-luciferase reporter, IFN-gamma, luminescence; inhibition, % at 5.5 µM; actives 0.35% (n = 200,000);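 active = inhibition above a set limit, the mean inhibition across all tested compounds plus 3 SD, cut at about 34% in these data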;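 note: 0% = IFN-gamma with DMSO and 100% = IFN-gamma with 300 µM nifuroxazide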
NF-kB expr up: compounds increasing NF-kB expression in human neuronal cells. NF-kB reporter expression; hits give high values. actives 1.6% (n = 190,000). fold change at 12.5 µM; in the data active = fold change above about 3.3
* hit, by the source's call. In the library only some 5.1% were active in any assay of this set; here they are far more common.

For Cn1cc(Cl)c(C(=O)Nc2nc3ccccc3s2)n1 the results were STAT3 blocker 31, STAT3 activator 76, STAT1 act 148*, APP 5'UTR act 146*, STAT1 inh -52 and NF-kB expr up 4.4*.
COc1cc(/C=N/Nc2nc3ccccc3s2)ccc1OC(=O)c1ccccc1F was read as STAT3 blocker -27, STAT3 activator 119, STAT1 act 106, APP 5'UTR act 173*, STAT1 inh -4 and NF-kB expr up 12*.
O=C(OCc1nc2ccccc2s1)c1ccco1 was read as STAT3 blocker -30, STAT3 activator 133, STAT1 act 143*, APP 5'UTR act 87, STAT1 inh -49 and NF-kB expr up 1.1.
For O=C(/C=C/c1ccccc1Cl)c1ccccc(=O)c1O the results were STAT3 blocker -9, STAT3 activator 112, STAT1 act 85, APP 5'UTR act 10, STAT1 inh 17 and NF-kB expr up 26*.
Screening Cc1ccc(-n2c(C)nc3c(cnn3-c3ccccc3Cl)c2=O)cc1C returned STAT3 blocker 15, STAT3 activator 92, STAT1 act 90, APP 5'UTR act 2, STAT1 inh 11 and NF-kB expr up 0.58.
Screening O=C1COc2ccc(C(=O)/C=C/c3ccccc3)cc2N1 returned STAT3 blocker 15, STAT3 activator 87, STAT1 act 98, APP 5'UTR act 6, STAT1 inh 2 and NF-kB expr up 3.3*.
`C/C=C/C=C/C(=O)Nc1nccs1` gave STAT3 blocker -3, STAT3 activator 102, STAT1 act 112, APP 5'UTR act -6, STAT1 inh -13 and NF-kB expr up 1.7.
Screening CNC(=S)NNc1ccccc1[N+](=O)[O-] returned STAT3 blocker -13, STAT3 activator 117, STAT1 act 103, APP 5'UTR act 15, STAT1 inh -6 and NF-kB expr up 0.89.
For CCC(=Nc1ccccc1)C1=C(O)CC(C)(C)CC1=O the results were STAT3 blocker 8, STAT3 activator 98, STAT1 act 98, APP 5'UTR act -7, STAT1 inh 0 and NF-kB expr up 1.1.
`Cc1cc(NC(=O)c2ccc(N3CCCC3)c([N+](=O)[O-])c2)no1` gave STAT3 blocker 15, STAT3 activator 91, STAT1 act 105, APP 5'UTR act 5, STAT1 inh -6 and NF-kB expr up 1.
`c1ccc(C2=Nc3ccccc3NC(c3ccccc3)C2)cc1` (configuration not stated) gave STAT3 blocker -8, STAT3 activator 110, STAT1 act 123, APP 5'UTR act 18, STAT1 inh -26 and NF-kB expr up 3.
Screening Cc1cccc(/C(N)=N/OC(=O)c2cccnc2)c1 returned STAT3 blocker 18, STAT3 activator 87, STAT1 act 133*, APP 5'UTR act 149*, STAT1 inh -37 and NF-kB expr up 2.6.
C/C(Cc1ccccc1)=N\NC(=O)C1CCCCC1 was read as STAT3 blocker -8, STAT3 activator 106, STAT1 act 101, APP 5'UTR act -13, STAT1 inh 0 and NF-kB expr up 1.1.
Screening O=C(c1ccccc1)c1cnc(Nc2ccc(Cl)c(Cl)c2)s1 returned STAT3 blocker 20, STAT3 activator 86, STAT1 act 107, APP 5'UTR act 4, STAT1 inh -8 and NF-kB expr up 1.4.
For CCCc1cc2c(=O)c(-c3ccccn3)c(C)oc2cc1O the results were STAT3 blocker -12, STAT3 activator 116, STAT1 act 96, APP 5'UTR act 30, STAT1 inh 3 and NF-kB expr up 1.2.
For Cc1cc(C)c2nc(-n3nc(C)cc3N)cc(C)c2c1 the results were STAT3 blocker -26, STAT3 activator 120, STAT1 act 143*, APP 5'UTR act 91, STAT1 inh -45 and NF-kB expr up 1.8.
Cc1ccc2oc(=O)n(CCCOc3ccccc3C)c2c1 was read as STAT3 blocker 19, STAT3 activator 89, STAT1 act 110, APP 5'UTR act -2, STAT1 inh -13 and NF-kB expr up 1.7.
`OCC1CCCCN1C(=S)Nc1cccc(Cl)c1` (configuration not stated) gave STAT3 blocker 2, STAT3 activator 103, STAT1 act 130*, APP 5'UTR act 27, STAT1 inh -37 and NF-kB expr up 0.84.
CCOC(=O)c1ccc(N/C=C2/CCCC(C)C2=O)cc1 (configuration not stated) was read as STAT3 blocker 6, STAT3 activator 95, STAT1 act 115, APP 5'UTR act 16, STAT1 inh -25 and NF-kB expr up 2.5.
`Cc1ccccc1N(CC(=O)N/N=C/c1ccc(N(C)C)cc1)C(=O)c1ccccc1` gave STAT3 blocker -14, STAT3 activator 112, STAT1 act 106, APP 5'UTR act -2, STAT1 inh -7 and NF-kB expr up 0.8.
`COc1ccc(OCCCSc2ncccn2)cc1` gave STAT3 blocker 7, STAT3 activator 99, STAT1 act 142*, APP 5'UTR act 63, STAT1 inh -46 and NF-kB expr up 2.
`CC(C)c1ccc(CNc2ccc([N+](=O)[O-])cn2)cc1` gave STAT3 blocker 1, STAT3 activator 109, STAT1 act 138*, APP 5'UTR act 74, STAT1 inh -43 and NF-kB expr up 2.3.
Screening CCOC(=O)C1(Cc2cccc(F)c2)CCN(C(=O)c2cnccn2)CC1 returned STAT3 blocker 5, STAT3 activator 101, STAT1 act 101, APP 5'UTR act 6, STAT1 inh -1 and NF-kB expr up 1.
Nc1ccccc1C#Cc1ccccc1 was read as STAT3 blocker 6, STAT3 activator 97, STAT1 act 146*, APP 5'UTR act 119, STAT1 inh -52 and NF-kB expr up 8.7*.
For CCC/C(=N/NC(=O)c1ccccc1Cl)c1ccccc1 the results were STAT3 blocker 9, STAT3 activator 97, STAT1 act 107, APP 5'UTR act 3, STAT1 inh -10 and NF-kB expr up 1.4.
Screening CC(C)(C)c1ccc(-c2conc2N)cc1 returned STAT3 blocker 4, STAT3 activator 98, STAT1 act 118, APP 5'UTR act 70, STAT1 inh -32 and NF-kB expr up 5*.
Screening Cc1ccc(NC(=O)c2ccc(OC(=S)N3CCOCC3)cc2)cc1 returned STAT3 blocker 4, STAT3 activator 102, STAT1 act 131*, APP 5'UTR act 25, STAT1 inh -34 and NF-kB expr up 1.4.
